Usually IC50 stands for the point on the concentration scale where inhibition reaches its midpoint.

For data set [1], the system named is metabolism of JNJ-38877605 in human 12000×g liver supernatant. The class given is in vitro ADME. The settings on record: 5 μM 3H-JNJ-38877605, human 12000×g liver supernatant. The procedure, abridged: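 5 μM 3H-labelled test compound incubated with human 12000×g liver supernatant, with and without specific inhibitors of aldehyde oxidase/CYP2C8 or of CYP-450. Metabolites identified by LC-MS and quantified via the 3H label. Read-out is % inhibition of formation of each metabolite and of summed metabolite formation.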

A short description of data set [2]: plasma metabolite profiling, dog. The class given is in vivo. The settings on record: 3H-JNJ-38877605 2.5 mg/kg, at about Cmax (1-4 h).
Data set [3] addresses c-Met Kinase. To be noted: read-out: IC50 for c-Met Kinase in vitro; cited from earlier work.
For data set [4], the system named is Fms. The settings on record: of 246 kinases tested; cited from earlier work.
The nature of data set [5]: phase I first-in-human dose escalation study, toxicity. The class given is in vivo.
The nature of data set [6]: metabolite formation in human liver 12000 ×g supernatant. The format is in vitro ADME. To be noted: 5 μM 3H-JNJ-38877605, 120 min. A digest of the protocol: (§1)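 Radiolabelled (3H) test compound was incubated with human liver subcellular fractions (microsomes or 12000 ×g supernatant). Metabolites were identified by LC-MS and quantified only where a reference standard or 3H label existed. Parallel incubations included specific inhibitors, quercetin (aldehyde oxidase/CYP2C8) or 1-aminobenzotriazole (CYP-450). Results were expressed as % inhibition of metabolite formation.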

A short description of data set [7]: plasma metabolite profiling, rat. The class given is in vivo. The settings on record: 3H-JNJ-38877605 2.5 mg/kg, at about Cmax (1-4 h).
The nature of data set [8]: plasma metabolite profiling, man. The settings on record: 60 mg, at about Cmax (1-4 h). The format is in vivo, human.
The nature of data set [9]: metabolite formation in human liver microsomes. The format is in vitro ADME. The settings on record: 5 μM 3H-JNJ-38877605, 120 min. A digest of the protocol: as §1
Data set [10] can be described thus: pharmacokinetics in humans, phase I study. The format is in vivo, human. To be noted: patients. A digest of the protocol: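 Patients received oral test compound once daily in 21-day cycles: 60 mg starting dose, with 10-40 mg OD levels added later. Blood was sampled at pre-specified times from cycle 1 day 1. Parent and N-desmethyl metabolite M2 were quantified in plasma. Cmax, tmax, t1/2, AUC and terminal elimination rate were calculated.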

Data set [11] can be described thus: 1-month non-GLP toxicology study in male rabbit, post-mortem kidney changes. To be noted: 1-month dosing; for Basophilia, corticotubular with basement membrane thickening, incidence / Dilatation, collecting ducts with amorphous material, incidence / Dilation, corticotubular, extending towards cortex, incidence / Fibrosis, cortical, incidence / Hypertrophy, corticotubular; with spicules and multinucleated cells, incidence: N 4. The format is in vivo.

A short description of data set [12]: plasma metabolite profiling, rabbit. The settings on record: 3H-JNJ-38877605 100 mg/kg, at about Cmax (1-4 h). The class given is in vivo.
Where [13] appears, read: group 2: 50 mg/kg 3/week (150 mg/kg/week).
[14] abbreviates: group 3: 100 mg/kg 1/week (100 mg/kg/week).
[15] abbreviates: group 4: 200 mg/kg 1/week (200 mg/kg/week).
Setting [16] is: group 5: 100 mg/kg 3/week (300 mg/kg/week).
Setting [17] is: group 6: 50 mg/kg 1/day (350 mg/kg/week).

Take `Nn1nnc2ccccc21` [1-aminobenzotriazole]: in data set [1], the “% inhibition of metabolite formation, M1/M2” value came out at 58%; the “% inhibition of metabolite formation, M3” value worked out at 1%; the “% inhibition of metabolite formation, M4” value is 70%; the “% inhibition of metabolite formation, UD (sum of all metabolite formation)” value worked out at 19%.

Regarding `Cn1cc(-c2ccc3nnc(C(F)(F)c4ccc5ncccc5c4)n3n2)cn1` [JNJ-38877605], in data set [2], the concentration in plasma is given as 575 ngeq/ml. The IC50 in [3] was 4.7 nM. For the same molecule, the “selectivity for c-Met kinase relative to the next most potently inhibited kinase (Fms)” value in data set [4] is recorded as > 833 fold. In data set [5] (40 mg OD), the “patients with grade 1 SCr increase” value was 2/3. In addition, the “serum creatinine (SCr) increase, CTCAE grade” value in [5] (60 mg OD, all 5 subjects, asymptomatic) is given as “Grade 1”. For the same molecule, the “time to SCr increase after start of treatment” value in [5] (60 mg OD, in 4 patients) is 2 to 3 days. Besides, in data set [5] (1 patient, 40 mg cohort, cycle 1 day 21 (98 pre-treatment)), the “glomerular filtration rate by Cr51 measurement” value came to 45 ml/min/1.73m^2. In addition, the “decrease of glomerular filtration rate by Cr51 measurement” value in data set [5] (1 patient, 40 mg cohort, pre-treatment to cycle 1 day 21) is > 50%. In [5] (10 and 20 mg OD), the renal toxicity result is “no indication of renal toxicity”. For the same molecule, the “formation of metabolites after incubation of JNJ-38877605” value in data set [6] was 26.0. Besides, in data set [7], the concentration in plasma amounted to 1466 ngeq/ml. Besides, the concentration in plasma in data set [8] is 111 ngeq/ml. Also, in data set [9], the “formation of metabolites after incubation of JNJ-38877605” value was 12.8. Further, the “accumulation after 21 days” value in data set [10] (oral OD) was “virtually no accumulation”. In data set [10] (oral), the plasma half-life result was “short” and the “time of Cmax after ingestion” value is 1.5 to 4 h. Moreover, in data set [11] (setting [13]), the “Dilatation, collecting ducts with amorphous material, animals graded minimal” value (shortened to “Dilatation … animals graded minimal”) came out at 3; the “Dilatation, collecting ducts with amorphous material, animals graded moderate” value (shortened to “Dilatation … animals graded moderate”) worked out at 0; the “Dilatation, collecting ducts with amorphous material, animals graded slight” value (“Dilatation … animals graded slight” below) was determined as 0; the “Kidney weights, fold change vs control” value is given as “×0.93 fold”. For the same molecule, in data set [11] (setting [13]), the “Basophilia, corticotubular with basement membrane thickening, incidence” value (“Basophilia, corticotubular” below) is listed as 2; the “Dilatation, collecting ducts with amorphous material, incidence” value (“Dilatation, collecting ducts … incidence” below) came to 3; the “Dilation, corticotubular, extending towards cortex, incidence” value (from here on “Dilation, corticotubular … incidence”) stood at 0; the “Fibrosis, cortical, incidence” value is given as 0. Moreover, the “Hypertrophy, corticotubular; with spicules and multinucleated cells, incidence” value (shortened to “Hypertrophy, corticotubular”) in data set [11] (setting [13]) is on record as 1. Further, in data set [11] (setting [14]), the “Dilatation … animals graded minimal” value stood at 1; the “Dilatation … animals graded moderate” value came to 0; the “Dilatation … animals graded slight” value came to 3; the “Basophilia, corticotubular” value is reported as 2. In [11] (setting [14]), the “Dilatation, collecting ducts … incidence” value amounted to 4; the “Dilation, corticotubular … incidence” value is recorded as 0; the “Fibrosis, cortical, incidence” value is given as 0; the “Hypertrophy, corticotubular” value is reported as 3. In data set [11] (setting [15]), the “Dilatation … animals graded minimal” value turned out to be 0; the “Dilatation … animals graded moderate” value came out at 1; the “Dilatation … animals graded slight” value stood at 3; the “Dilation, corticotubular, extending towards cortex, animals graded minimal” value (shortened to “Dilation … animals graded minimal”) came to 2. Further, in data set [11] (setting [15]), the “Dilation, corticotubular, extending towards cortex, animals graded slight” value (“Dilation, corticotubular … animals graded slight” for short) came out at 1; the “Fibrosis, cortical, animals graded minimal” value amounted to 0; the “Fibrosis, cortical, animals graded slight” value was determined as 1; the “Kidney weights, fold change vs control” value is recorded as “×1.20 fold”. Further, in data set [11] (setting [15]), the “Basophilia, corticotubular” value is recorded as 4; the “Dilatation, collecting ducts … incidence” value stood at 4; the “Dilation, corticotubular … incidence” value is 3; the “Fibrosis, cortical, incidence” value was 1. Besides, the “Hypertrophy, corticotubular” value in data set [11] (setting [15]) worked out at 4. In data set [11] (setting [16]), the “Dilatation … animals graded minimal” value was determined as 1; the “Dilatation … animals graded moderate” value amounted to 1; the “Dilatation … animals graded slight” value is 2; the “Dilation … animals graded minimal” value is given as 2. Further, in [11] (setting [16]), the “Dilation, corticotubular … animals graded slight” value was determined as 1; the “Fibrosis, cortical, animals graded minimal” value amounted to 2; the “Fibrosis, cortical, animals graded slight” value is recorded as 0; the “Kidney weights, fold change vs control” value was “×1.13 fold”. For the same molecule, in [11] (setting [16]), the “Basophilia, corticotubular” value was found to be 3; the “Dilatation, collecting ducts … incidence” value was 4; the “Dilation, corticotubular … incidence” value amounted to 3; the “Fibrosis, cortical, incidence” value came out at 2. Also, the “Hypertrophy, corticotubular” value in data set [11] (setting [16]) is on record as 4. In [11] (setting [17]), the “Dilatation … animals graded minimal” value was determined as 0; the “Dilatation … animals graded moderate” value was 2; the “Dilatation … animals graded slight” value stood at 2; the “Dilation … animals graded minimal” value came out at 2. For the same molecule, in data set [11] (setting [17]), the “Dilation, corticotubular … animals graded slight” value stood at 1; the “Fibrosis, cortical, animals graded minimal” value is 1; the “Fibrosis, cortical, animals graded slight” value was determined as 1; the “Basophilia, corticotubular” value is listed as 4. Further, in data set [11] (setting [17]), the “Dilatation, collecting ducts … incidence” value came out at 4; the “Dilation, corticotubular … incidence” value is recorded as 3; the “Fibrosis, cortical, incidence” value is listed as 2; the “Hypertrophy, corticotubular” value is 4. For the same molecule, the concentration in plasma in data set [12] is listed as 22836 ngeq/ml.

Consider `FC(F)(c1ccc2ncccc2c1)c1nnc2ccc(-c3cn[nH]c3)nn12` [M2], for which the concentration in plasma in data set [2] is 31 ngeq/ml; in [7] it was 136 ngeq/ml; in [8], 3 ngeq/ml; in [12], 6388 ngeq/ml.

In the case of `O=c1c(O)c(-c2ccc(O)c(O)c2)oc2cc(O)cc(O)c12` [Quercetin], in [1], the “% inhibition of metabolite formation, M1/M2” value stood at 75%; the “% inhibition of metabolite formation, M3” value worked out at 94%; the “% inhibition of metabolite formation, M4” value worked out at 73%; the “% inhibition of metabolite formation, UD (sum of all metabolite formation)” value is 112%.

The values above are taken from paper PMC4433755 (Clinical cancer research : an official journal of the …, 2015).
